Measured values gathered from unrelated publications.
Lines come from different studies, so protocols differ.
Medium: plasma

| Structure (SMILES) | species | route | dose | setting | Tmax [h] |
| --- | --- | --- | --- | --- | --- |
| C[C@H]1Oc2cc(cnc2N)-c2c(nn(C)c2C#N)CN(C)C(=O)c2ccc(F)cc21 | male Sprague-Dawley rat | oral | 50 mg/kg | single dose | 11.4 |
| CC[C@@H]([C@H](C)O)n1ncn(-c2ccc(N3CCN(c4ccc(OC[C@@H]5CO[C@@](Cn6cncn6)(c6ccc(F)cc6F)C5)cc4)CC3)cc2)c1=O | Sprague-Dawley rat | oral | 40 mg/kg |  | 3.05 |
| C[C@@]12C[C@@]3(O)O[C@@H](O1)[C@]1(COC(=O)c4ccccc4)[C@H]3C[C@@]12O[C@@H]1O[C@H](CO)[C@@H](O)[C@H](O)[C@H]1O | male Sprague-Dawley rat | oral | 80 mg/kg |  | 0.506 |
| CN(C)C(=O)c1cc2cnc(Nc3ccc(N4CCNCC4)cn3)nc2n1C1CCCC1 | male Sprague-Dawley rat | intraperitoneal | 100 mg/kg |  | 0.5 |
| COc1ccc(N(Cc2csc(-c3ccccc3)n2)C(=O)CCCCCC(=O)NO)cc1 | female Sprague-Dawley rat | intravenous | 5 mg/kg |  | 0.08 |
| CCCCCCCCCC(=O)N[C@@H](Cc1c[nH]c2ccccc12)C(=O)N[C@H](CC(N)=O)C(=O)N[C@@H](CC(=O)O)C(=O)N[C@@H]1C(=O)NCC(=O)N[C@@H](CCCN)C(=O)N[C@@H](CC(=O)O)C(=O)N[C@H](C)C(=O)N[C@@H](CC(=O)O)C(=O)NCC(=O)N[C@H](CO)C(=O)N[C@@H]([C@H](C)CC(=O)O)C(=O)N[C@@H](CC(=O)c2ccccc2N)C(=O)O[C@@H]1C | male Wistar rat | subcutaneous | 125 mg/kg | single dose | 5 |
| CCCCC(=O)Nc1ccc(-c2ccc3ncn(CCC)c(=O)c3c2)cn1 | male rat | oral | 10 mg/kg |  | 0.25 |
| CCN(CC)Cc1ccc2cc(COC(=O)Nc3ccc(C(=O)NO)cc3)ccc2c1 | male Sprague-Dawley rat | oral | 10 mg/kg |  | ~1.72 |
| COc1cc(-c2cc(C(C)=O)n3ccccc23)c(OC)cc1Cn1ccnc1 | male Sprague-Dawley rat | oral | 5 mg/kg |  | 0.5 |
| C=CC(=O)N1CCC[C@@H](n2nc(-c3ccc(Oc4ccccc4)cc3)c3c(N)ncnc32)C1 | male Wistar rat | oral | 40 mg/kg |  | 2 |
| CONC(=O)c1cccc2c1cc(C)n2-c1nc2c(c(NCc3ccccc3)n1)CCCN2 | male Sprague-Dawley rat | oral | 10 mg/kg | single dose | 0.25 |
| CCCc1nc2c(C)cc(-c3nc4ccccc4n3C)cc2n1Cc1ccc(-c2ccccc2C(=O)O)cc1 | male Sprague-Dawley rat | oral | 8 mg/kg | single dose | 3.5 |
| CCOc1c([C@H](C)n2nc(C)c3c(N)ncnc32)cc(Cl)c(F)c1[C@@H]1CNC(=O)C1 | male Sprague-Dawley rat | oral | 2 mg/kg | single dose | ~2.42 |
| C1=C/COCc2cc(ccc2OCCN2CCCC2)Nc2nccc(n2)-c2cccc(c2)COC/1 | male Sprague-Dawley rat | oral | 36 mg/kg |  | 8.67 |
| C=CC(=O)N1CCC([C@@H]2CCNc3c(C(N)=O)c(-c4ccc(Oc5ccccc5)cc4)nn32)CC1 | Sprague-Dawley rat | oral | 16 mg/kg |  | 1.5 |
| C[C@H]1[C@@H](O)O[C@@H]2O[C@@]3(C)CC[C@H]4[C@H](C)CC[C@@H]1[C@@]24OO3 | male Sprague-Dawley rat | oral | 10 mg/kg |  | 0.75 |
| O=C1CCC(N2Cc3cc(C4CCN(Cc5ccccc5)CC4)ccc3C2=O)C(=O)N1 (centres unmarked) | male Sprague-Dawley rat | intravenous | 1 mg/kg |  | 0.14 |
